Measured values taken from ChEMBL document CHEMBL5724801, “EUbOPEN Chemogenomics Library - Multiplex” (2024).
Values joined by “and” are separate entries in the source; they are usually repeats but may differ in a detail not shown here. Identical values can stand only once.

Assays:
[1] = tested on: U2OS; assay: Multiplex assay against U2OS; type: toxicity, cell-based; settings: human
Method in brief: (§1)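 On a CQ1 microscope at 37°C and 5% CO2, live cells were imaged after compound addition. They had been stained at seeding with Hoechst33342, BioTracker Green Microtubule Cytoskeleton Dye, MitoTracker Red and Annexin V Alexa Fluor 680. CellPathfinder machine-learning gating assigned cells to Hoechst high-intensity objects or normal cells, normal cells to healthy, pyknosed or fragmented nuclei, and pyknosed cells to mitotic or apoptotic. Tubulin, mitochondrial-mass and membrane-permeability phenotypes are per cents of healthy-nucleus cells.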

[2] = tested on: Fibroblast; assay: Multiplex assay against human fibroblast; type: toxicity, cell-based; method in brief: as §1
[3] = 12 h, 1 µM, compound concentration 1 uM
[4] = 12 h, 10 µM, compound concentration 10 uM
[5] = 24 h, 1 µM, compound concentration 1 uM
[6] = 24 h, 10 µM, compound concentration 10 uM
[7] = 48 h, 1 µM, compound concentration 1 uM
[8] = 48 h, 10 µM, compound concentration 10 uM

SMILES: COc1cc(C(=O)N(CCCc2ccccc2)Cc2ccc(CC(=O)O)cc2)cc(OC)c1C
- Population Apoptotic (%) [1, 3]: 95% and 70%
- Population Fragmented Nuclei (%) [1, 3]: 29% and 23%
- Population Healthy Nuclei (%) [1, 3]: 60% and 65%
- Population Hoechst High Intensity Objects (%) [1, 3]: 4%
- Population Membrane Permeable-Phenotype (%) [1, 3]: 7% and 8%
- Population Mitochondria Different-Phenotype (%) [1, 3]: 4% and 1%
- Population Normal (%) [1, 3]: 95%
- Population Pyknosed Nuclei (%) [1, 3]: 10% and 11%
- Population Tubulin-Different-Phenotype (%) [1, 3]: 4% and 1%
- Total Cell Count [1, 3]: 228 and 93
- Population Apoptotic (%) [1, 4]: 82% and 100%
- Population Fragmented Nuclei (%) [1, 4]: 22% and 15%
- Population Healthy Nuclei (%) [1, 4]: 71% and 79%
- Population Hoechst High Intensity Objects (%) [1, 4]: 0% and 1%
- Population Membrane Permeable-Phenotype (%) [1, 4]: 5% and 2%
- Population Mitochondria Different-Phenotype (%) [1, 4]: 0% and 3%
- Population Mitotic Cells (%) [1, 4]: 17% and 0%
- Population Normal (%) [1, 4]: 99% and 98%
- Population Pyknosed Nuclei (%) [1, 4]: 6% and 4%
- Population Tubulin-Different-Phenotype (%) [1, 4]: 2% and 4%
- Total Cell Count [1, 4]: 262 and 171
- Population Apoptotic (%) [1, 5]: 84% and 73%
- Population Fragmented Nuclei (%) [1, 5]: 29% and 22%
- Population Healthy Nuclei (%) [1, 5]: 61% and 64%
- Population Hoechst High Intensity Objects (%) [1, 5]: 2% and 4%
- Population Membrane Permeable-Phenotype (%) [1, 5]: 7% and 2%
- Population Mitochondria Different-Phenotype (%) [1, 5]: 6% and 2%
- Population Mitotic Cells (%) [1, 5]: 15% and 26%
- Population Normal (%) [1, 5]: 97% and 95%
- Population Pyknosed Nuclei (%) [1, 5]: 9% and 13%
- Population Tubulin-Different-Phenotype (%) [1, 5]: 4% and 0%
- Total Cell Count [1, 5]: 288 and 120
- Population Apoptotic (%) [1, 6]: 94% and 84%
- Population Fragmented Nuclei (%) [1, 6]: 18% and 12%
- Population Healthy Nuclei (%) [1, 6]: 76% and 80%
- Population Hoechst High Intensity Objects (%) [1, 6]: 0% and 2%
- Population Membrane Permeable-Phenotype (%) [1, 6]: 7%
- Population Mitochondria Different-Phenotype (%) [1, 6]: 2% and 5%
- Population Mitotic Cells (%) [1, 6]: 5% and 15%
- Population Normal (%) [1, 6]: 99% and 97%
- Population Pyknosed Nuclei (%) [1, 6]: 5% and 6%
- Population Tubulin-Different-Phenotype (%) [1, 6]: 3% and 5%
- Total Cell Count [1, 6]: 318 and 192
- Population Apoptotic (%) [1, 7]: 86% and 78%
- Population Fragmented Nuclei (%) [1, 7]: 23% and 22%
- Population Healthy Nuclei (%) [1, 7]: 69% and 64%
- Population Hoechst High Intensity Objects (%) [1, 7]: 3% and 6%
- Population Membrane Permeable-Phenotype (%) [1, 7]: 5% and 7%
- Population Mitochondria Different-Phenotype (%) [1, 7]: 2% and 5%
- Population Mitotic Cells (%) [1, 7]: 13% and 21%
- Population Normal (%) [1, 7]: 96% and 93%
- Population Pyknosed Nuclei (%) [1, 7]: 7% and 12%
- Population Tubulin-Different-Phenotype (%) [1, 7]: 4% and 6%
- Total Cell Count [1, 7]: 408 and 159
- Population Apoptotic (%) [1, 8]: 93% and 94%
- Population Fragmented Nuclei (%) [1, 8]: 18% and 15%
- Population Healthy Nuclei (%) [1, 8]: 75% and 71%
- Population Hoechst High Intensity Objects (%) [1, 8]: 1% and 3%
- Population Membrane Permeable-Phenotype (%) [1, 8]: 4% and 8%
- Population Mitochondria Different-Phenotype (%) [1, 8]: 2% and 1%
- Population Mitotic Cells (%) [1, 8]: 6% and 5%
- Population Normal (%) [1, 8]: 98% and 96%
- Population Pyknosed Nuclei (%) [1, 8]: 6% and 13%
- Population Tubulin-Different-Phenotype (%) [1, 8]: 2% and 4%
- Total Cell Count [1, 8]: 504 and 280
- Population Apoptotic (%) [2, 3]: 63% and 42%
- Population Fragmented Nuclei (%) [2, 3]: 14% and 37%
- Population Healthy Nuclei (%) [2, 3]: 73% and 45%
- Population Hoechst High Intensity Objects (%) [2, 3]: 2% and 4%
- Population Membrane Permeable-Phenotype (%) [2, 3]: 0% and 11%
- Population Mitochondria Different-Phenotype (%) [2, 3]: 0% and 5%
- Population Mitotic Cells (%) [2, 3]: 36% and 57%
- Population Normal (%) [2, 3]: 97% and 95%
- Population Pyknosed Nuclei (%) [2, 3]: 12% and 16%
- Population Tubulin-Different-Phenotype (%) [2, 3]: 15% and 36%
- Total Cell Count [2, 3]: 160 and 176
- Population Apoptotic (%) [2, 4]: 41% and 45%
- Population Fragmented Nuclei (%) [2, 4]: 16% and 25%
- Population Healthy Nuclei (%) [2, 4]: 70% and 61%
- Population Hoechst High Intensity Objects (%) [2, 4]: 2% and 4%
- Population Membrane Permeable-Phenotype (%) [2, 4]: 0% and 7%
- Population Mitochondria Different-Phenotype (%) [2, 4]: 5% and 4%
- Population Mitotic Cells (%) [2, 4]: 58% and 54%
- Population Normal (%) [2, 4]: 97% and 95%
- Population Pyknosed Nuclei (%) [2, 4]: 12% and 13%
- Population Tubulin-Different-Phenotype (%) [2, 4]: 28% and 47%
- Total Cell Count [2, 4]: 197 and 181
- Population Apoptotic (%) [2, 5]: 68% and 52%
- Population Healthy Nuclei (%) [2, 5]: 77% and 41%
- Population Hoechst High Intensity Objects (%) [2, 5]: 1% and 4%
- Population Membrane Permeable-Phenotype (%) [2, 5]: 0% and 1%
- Population Mitochondria Different-Phenotype (%) [2, 5]: 0% and 6%
- Population Mitotic Cells (%) [2, 5]: 31% and 48%
- Population Normal (%) [2, 5]: 98% and 95%
- Population Pyknosed Nuclei (%) [2, 5]: 10% and 13%
- Population Tubulin-Different-Phenotype (%) [2, 5]: 13% and 28%
- Total Cell Count [2, 5]: 156 and 189
